From ChEMBL document CHEMBL1287712, “Synthetic analogs of indole-containing natural products as inhibitors of sortase A and isocitrate lyase” (Bioorg Med Chem Lett, 2010)
In brackets after ≈: the same amount, converted by molar mass. Several values for one entry are separate records, joined by “and”; a condition that tells them apart may be missing. Identical values can stand only once.

Assays:
Isocitrate lyase = Isocitrate lyase (Candida albicans, UniProt Q9P8Q7); assay: Inhibition of Candida albicans isocitrate lyase
Sortase A = biological target: T1, Sortase A (Staphylococcus aureus, UniProt Q9S446); assay: Inhibition of Staphylococcus aureus Sortase A
T1 sequence (Q9S446 whole entry): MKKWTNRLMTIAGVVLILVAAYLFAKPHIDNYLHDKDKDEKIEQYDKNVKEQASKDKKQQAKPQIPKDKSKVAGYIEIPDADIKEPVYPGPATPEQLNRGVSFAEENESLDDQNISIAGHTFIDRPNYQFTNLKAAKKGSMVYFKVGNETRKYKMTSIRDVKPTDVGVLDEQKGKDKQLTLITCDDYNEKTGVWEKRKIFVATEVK

Bacillus subtilis = assay: Antimicrobial activity against Bacillus subtilis ATCC 6633; assay type: functional
Procedure, shortened: (§1)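 MIC by two-fold serial broth dilution in microtiter format. MIC taken as the lowest concentration giving complete growth inhibition relative to the negative control.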

Micrococcus luteus = assay: Antimicrobial activity against Micrococcus luteus IFC 12708; assay type: functional; procedure, shortened: as §1
Salmonella typhimurium = assay: Antimicrobial activity against Salmonella Typhimurium ATCC 14028; assay type: functional, Salmonella enterica subsp. enterica serovar Typhimurium; settings: Salmonella enterica; procedure, shortened: as §1
Proteus vulgaris = assay: Antimicrobial activity against Proteus vulgaris ATCC 3851; assay type: functional; procedure, shortened: as §1
Staphylococcus aureus = assay: Antimicrobial activity against Staphylococcus aureus ATCC 6538p; assay type: functional; procedure, shortened: as §1
Escherichia coli = assay: Antimicrobial activity against Escherichia coli ATCC 25922; assay type: functional; procedure, shortened: as §1

Isocitrate lyase, sequence (Q9P8Q7 whole entry): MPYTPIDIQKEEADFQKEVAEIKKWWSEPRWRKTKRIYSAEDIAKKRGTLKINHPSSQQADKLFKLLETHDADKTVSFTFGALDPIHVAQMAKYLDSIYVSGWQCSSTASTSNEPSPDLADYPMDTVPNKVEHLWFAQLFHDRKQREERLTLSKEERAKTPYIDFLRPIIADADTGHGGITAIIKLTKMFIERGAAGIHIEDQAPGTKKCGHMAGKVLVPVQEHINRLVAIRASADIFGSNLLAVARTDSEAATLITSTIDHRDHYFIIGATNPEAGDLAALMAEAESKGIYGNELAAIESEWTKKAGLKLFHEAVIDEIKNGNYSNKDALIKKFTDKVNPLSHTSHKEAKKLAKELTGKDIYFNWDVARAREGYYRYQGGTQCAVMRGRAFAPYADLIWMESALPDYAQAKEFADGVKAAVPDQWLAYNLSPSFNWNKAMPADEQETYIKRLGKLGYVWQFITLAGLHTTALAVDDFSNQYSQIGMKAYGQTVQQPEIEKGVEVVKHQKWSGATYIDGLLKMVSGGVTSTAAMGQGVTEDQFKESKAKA

## O=C(O)C(=O)c1c[nH]c2ccc(O)cc12
Isocitrate lyase
  IC50: > 487 µM
Sortase A
  IC50: > 487 µM

## COc1ccc2[nH]cc(C(=O)C(=O)O)c2c1
Isocitrate lyase
  IC50: > 456 µM
Sortase A
  IC50: > 456 µM

## Cc1[nH]c2ccccc2c1C(=O)C(=O)O
Bacillus subtilis
  MIC: > 200 µg/mL
Micrococcus luteus
  MIC: > 200 µg/mL
Salmonella typhimurium
  MIC: > 200 µg/mL
Proteus vulgaris
  MIC: > 200 µg/mL
Staphylococcus aureus
  MIC: > 200 µg/mL
Escherichia coli
  MIC: > 200 µg/mL
Isocitrate lyase
  IC50: > 492 µM
Sortase A
  IC50: 133 µM

## CCCCCC1NCCc2c1[nH]c1ccccc21 (centres undefined)
Isocitrate lyase
  IC50: > 413 µM
Sortase A
  IC50: > 413 µM

## CCCCCC1NCCc2c1[nH]c1ccc(OC)cc21 (centres undefined)
Isocitrate lyase
  IC50: > 367 µM
Sortase A
  IC50: > 367 µM

## Oc1ccc2[nH]c3c(c2c1)CCNC3c1ccccc1 (centres undefined)
Bacillus subtilis
  MIC: 100 µg/mL (≈ 378 µM)
Micrococcus luteus
  MIC: 100 µg/mL (≈ 378 µM)
Salmonella typhimurium
  MIC: 100 µg/mL (≈ 378 µM)
Proteus vulgaris
  MIC: 100 µg/mL (≈ 378 µM)
Staphylococcus aureus
  MIC: 100 µg/mL (≈ 378 µM)
Escherichia coli
  MIC: > 200 µg/mL
Isocitrate lyase
  IC50: > 378 µM
Sortase A
  IC50: 106 µM

## c1ccc(C2=NCCc3c2[nH]c2ccccc32)cc1
Bacillus subtilis
  MIC: > 200 µg/mL
Micrococcus luteus
  MIC: > 200 µg/mL
Salmonella typhimurium
  MIC: > 200 µg/mL
Proteus vulgaris
  MIC: > 200 µg/mL
Staphylococcus aureus
  MIC: > 200 µg/mL
Escherichia coli
  MIC: > 200 µg/mL
Isocitrate lyase
  IC50: > 406 µM
Sortase A
  IC50: 97.4 µM and 97 µM

## O=C(Nc1ccccc1)C(=O)c1c[nH]c2ccc(O)cc12
Isocitrate lyase
  IC50: > 357 µM
Sortase A
  IC50: > 357 µM

## COc1ccc2[nH]cc(C(=O)C(=O)Nc3ccccc3)c2c1
Isocitrate lyase
  IC50: > 340 µM
Sortase A
  IC50: > 340 µM

## COc1ccc2[nH]c3c(c2c1)CCNC3c1ccccc1 (centres undefined)
Bacillus subtilis
  MIC: > 200 µg/mL
Micrococcus luteus
  MIC: > 200 µg/mL
Salmonella typhimurium
  MIC: > 200 µg/mL
Proteus vulgaris
  MIC: > 200 µg/mL
Staphylococcus aureus
  MIC: > 200 µg/mL
Escherichia coli
  MIC: > 200 µg/mL
Isocitrate lyase
  IC50: > 359 µM
Sortase A
  IC50: 115 µM

## c1ccc2cc(C3NCCc4c3[nH]c3ccccc43)ccc2c1 (centres undefined)
Bacillus subtilis
  MIC: 6.25 µg/mL (≈ 20.9 µM)
Micrococcus luteus
  MIC: 12.5 µg/mL (≈ 41.9 µM)
Salmonella typhimurium
  MIC: 12.5 µg/mL (≈ 41.9 µM)
Proteus vulgaris
  MIC: 6.25 µg/mL (≈ 20.9 µM)
Staphylococcus aureus
  MIC: 12.5 µg/mL (≈ 41.9 µM)
Escherichia coli
  MIC: 50 µg/mL (≈ 168 µM)
Isocitrate lyase
  IC50: 137 µM
Sortase A
  IC50: > 335 µM

## COc1ccc(C2NCCc3c2[nH]c2ccccc32)cc1 (centres undefined)
Bacillus subtilis
  MIC: 6.25 µg/mL (≈ 22.5 µM)
Micrococcus luteus
  MIC: 6.25 µg/mL (≈ 22.5 µM)
Salmonella typhimurium
  MIC: 6.25 µg/mL (≈ 22.5 µM)
Proteus vulgaris
  MIC: 6.25 µg/mL (≈ 22.5 µM)
Staphylococcus aureus
  MIC: 12.5 µg/mL (≈ 44.9 µM)
Escherichia coli
  MIC: 50 µg/mL (≈ 180 µM)
Isocitrate lyase
  IC50: 180 µM
Sortase A
  IC50: > 359 µM

## COc1ccc2[nH]c3c(c2c1)CCN=C3c1ccccc1
Bacillus subtilis
  MIC: > 200 µg/mL
Micrococcus luteus
  MIC: > 200 µg/mL
Salmonella typhimurium
  MIC: > 200 µg/mL
Proteus vulgaris
  MIC: > 200 µg/mL
Staphylococcus aureus
  MIC: > 200 µg/mL
Escherichia coli
  MIC: > 200 µg/mL
Isocitrate lyase
  IC50: > 362 µM
Sortase A
  IC50: 25.3 µM and 25 µM

## c1ccc(C2NCCc3c2[nH]c2ccccc32)cc1 (centres undefined)
Isocitrate lyase
  IC50: > 403 µM
Sortase A
  IC50: > 403 µM

## COc1cccc(C2NCCc3c2[nH]c2ccccc32)c1 (centres undefined)
Bacillus subtilis
  MIC: 12.5 µg/mL (≈ 44.9 µM)
Micrococcus luteus
  MIC: 12.5 µg/mL (≈ 44.9 µM)
Salmonella typhimurium
  MIC: 12.5 µg/mL (≈ 44.9 µM)
Proteus vulgaris
  MIC: 12.5 µg/mL (≈ 44.9 µM)
Staphylococcus aureus
  MIC: 6.25 µg/mL (≈ 22.5 µM)
Escherichia coli
  MIC: 50 µg/mL (≈ 180 µM)
Isocitrate lyase
  IC50: 75 µM and 75.4 µM
Sortase A
  IC50: > 359 µM

## O=C(O)C1NCCc2c1[nH]c1ccc(O)cc21 (centres undefined)
Isocitrate lyase
  IC50: > 431 µM
Sortase A
  IC50: > 431 µM

## O=C(O)C1NCCc2c1[nH]c1ccccc21 (centres undefined)
Isocitrate lyase
  IC50: > 462 µM
Sortase A
  IC50: > 462 µM

## O=C(Nc1ccccc1)C(=O)c1c[nH]c2ccccc12
Bacillus subtilis
  MIC: > 200 µg/mL
Micrococcus luteus
  MIC: > 200 µg/mL
Salmonella typhimurium
  MIC: > 200 µg/mL
Proteus vulgaris
  MIC: > 200 µg/mL
Staphylococcus aureus
  MIC: > 200 µg/mL
Escherichia coli
  MIC: > 200 µg/mL
Isocitrate lyase
  IC50: > 378 µM
Sortase A
  IC50: 174 µM

## COc1ccc2[nH]c3c(c2c1)CCNC3C(=O)O (centres undefined)
Isocitrate lyase
  IC50: > 406 µM
Sortase A
  IC50: > 406 µM

## O=C1NCCc2c1[nH]c1ccc(O)cc21
Isocitrate lyase
  IC50: > 495 µM
Sortase A
  IC50: > 495 µM

## COC(=O)c1c[nH]c2ccc(O)cc12
Isocitrate lyase
  IC50: > 523 µM
Sortase A
  IC50: > 523 µM

## O=C(O)C1=NCCc2c1[nH]c1ccc(O)cc21
Sortase A
  IC50: 291 µM and 290 µM

## O=Cc1c[nH]c2ccc(O)cc12
Sortase A
  IC50: > 621 µM

## Cc1[nH]c2ccccc2c1C(=O)C(=O)Nc1ccccc1
Bacillus subtilis
  MIC: > 200 µg/mL
Micrococcus luteus
  MIC: > 200 µg/mL
Salmonella typhimurium
  MIC: > 200 µg/mL
Proteus vulgaris
  MIC: > 200 µg/mL
Staphylococcus aureus
  MIC: > 200 µg/mL
Escherichia coli
  MIC: > 200 µg/mL
Isocitrate lyase
  IC50: > 359 µM
Sortase A
  IC50: 61.1 µM and 61 µM

## O=C(O)C(=O)c1c[nH]c2ccccc12
Bacillus subtilis
  MIC: > 200 µg/mL
Micrococcus luteus
  MIC: > 200 µg/mL
Salmonella typhimurium
  MIC: > 200 µg/mL
Proteus vulgaris
  MIC: > 200 µg/mL
Staphylococcus aureus
  MIC: > 200 µg/mL
Escherichia coli
  MIC: > 200 µg/mL
Isocitrate lyase
  IC50: > 529 µM
Sortase A
  IC50: 68.7 µM and 69 µM

## CC1(C)S[C@@H]2[C@H](NC(=O)[C@H](N)c3ccccc3)C(=O)N2[C@H]1C(=O)O [AMPICILLIN]
Bacillus subtilis
  MIC: 0.78 µg/mL (≈ 2.23 µM)
Micrococcus luteus
  MIC: 0.78 µg/mL (≈ 2.23 µM)
Salmonella typhimurium
  MIC: 1.56 µg/mL (≈ 4.46 µM)
Proteus vulgaris
  MIC: 0.78 µg/mL (≈ 2.23 µM)
Staphylococcus aureus
  MIC: 1.56 µg/mL (≈ 4.46 µM)
Escherichia coli
  MIC: 50 µg/mL (≈ 143 µM)

## O=C(CO)c1c[nH]c2ccc(O)cc12 [HYRTIOSIN A]
Sortase A
  IC50: > 523 µM

## O=C(C(=O)c1c[nH]c2ccc(O)cc12)c1c[nH]c2ccc(O)cc12 [HYRTIOSIN B]
Isocitrate lyase
  IC50: 90.5 µM
Sortase A
  IC50: > 312 µM

## NCCc1c[nH]c2ccc(O)cc12 [SEROTONIN]
Sortase A
  IC50: > 567 µM
